Values after ≈ are worked out from the molar mass of the structure shown.
Key:
[1] = Plasma protein binding in human; format: ADME, cell-free
[2] = Intrinsic clearance in human liver microsomes assessed as glucuronidation during phase 2 measured per mg of protein
[3] = molecular target: Human immunodeficiency virus type 1 integrase (Human immunodeficiency virus 1, UniProt Q7ZJM1); test: Inhibition of HIV1 recombinant integrase expressed in Escherichia coli using [32P]-labeled oligonucleotide as substrate after 60 mins by strand transfer activity assay
[4] = test system: Human immunodeficiency virus 1; test: Antiviral activity against HIV1 3B infected in human CEM-SS cells assessed as reduction of virus-induced cytopathic effect after 6 days by MTS assay; format: functional, organism-based; settings: Human immunodeficiency virus 1, 3B, 144 h
[5] = Intrinsic clearance in human liver microsomes during phase 1 measured per mg of protein; format: ADME, Microsome
[6] = test system: Human immunodeficiency virus 1; test: Antiviral activity against HIV1 infected in human P4R5 cells assessed as reduction of virus replication preincubated with cells for 24 hrs followed by viral infection for 48 hrs by 4-methylumbelliferylgalactoside-based MAGI assay; format: functional, organism-based
[7] = Intrinsic clearance in mouse liver microsomes assessed as glucuronidation during phase 2 measured per mg of protein; format: ADME, Microsome
[8] = Half life in human plasma; format: ADME, cell-free
[9] = test system: CEM-SS; test: Cytotoxicity against human CEM-SS cells assessed as cell death after 6 days by MTS assay; format: cell-based; settings: 144 h
Summary of the method: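 Dose-response format in CEM-SS cells exposed to compound alone (toxicity control wells) alongside the HIV-1 IIIB cytoprotection plates. Incubation was 6 days and viability was measured by MTS. CC50 is the concentration giving 50% cell death, determined from the dose-response data.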

[10] = test system: Human immunodeficiency virus 1; test: Antiviral activity against HIV1 3B infected in human CEM-SS cells assessed as reduction of virus-induced cytopathic effect at 10 uM after 6 days by MTS assay; format: functional; set-up: scale not given: the % may be the effect or the level left
Summary of the method: (§1)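 Single-concentration screen (10 μM) in CEM-SS cells infected with pre-titered HIV-1 IIIB, sized so virus control wells lose 70–95% viability. Incubation was 6 days and read-out was by MTS. Percent CPE reduction was calculated against virus control wells (cells plus virus). Percent viability was calculated against cell-only control wells. Plates included compound toxicity and colorimetric controls, and AZT as positive control.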

[11] = Aqueous solubility of the compound in DPBS; format: physicochemical; settings: buffer
[12] = test system: CEM-SS; test: Cytotoxicity against human CEM-SS cells assessed as cell viability at 10 uM after 6 days by MTS assay; format: cell-based; settings: 144 h; summary of the method: as §1
[13] = Half life of the compound in DPBS; format: physicochemical
[14] = Plasma protein binding in mouse; format: ADME, cell-free
[15] = Half life in mouse plasma; format: ADME, cell-free
[16] = molecular target: Human immunodeficiency virus type 1 reverse transcriptase (Human immunodeficiency virus 1, UniProt Q72547); test: Inhibition of RNase H activity of full length HIV1 reverse transcriptase using RNA-DNA duplex HTS-1 substrate
[17] = Therapeutic index, ratio of CC50 for human CEM-SS cells to EC50 for HIV1 3B infected in human CEM-SS cells; format: toxicity, cell-based; settings: read-out: Ratio CC50/EC50
[18] = test system: Human immunodeficiency virus 1; test: Fold resistance, ratio of EC50 for raltegravir-resistant HIV1 8070-2 expressing integrase G140S/Q148H mutant to EC50 for HIV1 expressing wild-type integrase; format: functional
[19] = test system: Human immunodeficiency virus 1; test: Fold resistance, ratio of EC50 for raltegravir-resistant HIV1 4736-2 expressing integrase N155H mutant to EC50 for HIV1 expressing wild-type integrase; format: functional
[20] = test system: Human immunodeficiency virus 1; test: Fold resistance, ratio of EC50 for raltegravir-resistant HIV1 1556-1 expressing integrase Y143C mutant to EC50 for HIV1 expressing wild-type integrase; format: functional
[21] = test system: Human immunodeficiency virus 1; test: Fold resistance, ratio of EC50 for raltegravir-resistant HIV1 8070-1 expressing integrase G140S/Y143H/Q148H mutant to EC50 for HIV1 expressing wild-type integrase; format: functional

Chain of Human immunodeficiency virus type 1 integrase (Q7ZJM1 whole entry): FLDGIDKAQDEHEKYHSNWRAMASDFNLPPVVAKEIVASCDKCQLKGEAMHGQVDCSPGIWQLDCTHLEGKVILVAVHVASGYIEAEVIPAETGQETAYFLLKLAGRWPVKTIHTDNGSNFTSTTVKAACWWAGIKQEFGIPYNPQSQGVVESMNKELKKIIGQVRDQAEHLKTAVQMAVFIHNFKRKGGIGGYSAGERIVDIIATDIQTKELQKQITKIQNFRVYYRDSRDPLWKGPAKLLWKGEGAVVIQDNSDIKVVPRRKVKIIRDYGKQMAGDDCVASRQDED

## CCNc1[nH]c(=O)n(O)c(=O)c1C(=O)NCc1ccccc1
[1]
  PPB: 99.1%
[2]
  CLH: 355 µL/min
[3]
  IC50: 33 nM
[4]
  EC50: 61 nM
[5]
  CLH: < 0.1 µL/min/mg
[6]
  EC50: 300 nM
[7]
  CLH: 732 µL/min/mg
[8]
  t1/2: > 24 h
[9]
  CC50: 23000 nM
[10]
  Activity: 100%
[11]
  solubility: 1091 µM (≈ 332 µg/mL)
[12]
  Activity: 100%
[13]
  half-life: > 24 h
[14]
  PPB: 83.9%
[15]
  t1/2: > 24 h
[16]
  IC50: 42 nM
[17]
  selectivity ratio: 380

## CC(C)Nc1[nH]c(=O)n(O)c(=O)c1C(=O)NCc1ccccc1
[3]
  IC50: 150 nM
[10]
  Activity: 98%
[12]
  Activity: 90%

## CCCNc1[nH]c(=O)n(O)c(=O)c1C(=O)NCc1cccc(Cl)c1F
[3]
  IC50: 58 nM
[10]
  Activity: 33%
[12]
  Activity: 48%

## CCNc1[nH]c(=O)n(O)c(=O)c1C(=O)NCCc1ccccc1
[3]
  IC50: 100 nM
[10]
  Activity: 99%
[12]
  Activity: 87%

## CCNc1[nH]c(=O)n(O)c(=O)c1C(=O)Nc1ccccc1
[3]
  IC50: 35000 nM
[10]
  Activity: 11%
[12]
  Activity: 27%

## CNc1[nH]c(=O)n(O)c(=O)c1C(=O)NCc1ccc(F)cc1
[3]
  IC50: 110 nM
[10]
  Activity: 100%
[12]
  Activity: 89%

## CCNc1[nH]c(=O)n(O)c(=O)c1C(=O)NCc1ccc(F)cc1F
[3]
  IC50: 48 to 68 nM
[4]
  EC50: 32 nM
[6]
  EC50: 70 nM
[9]
  CC50: 47000 nM
[10]
  Activity: 100%
[12]
  Activity: 92%
[16]
  IC50: 10 nM
[17]
  selectivity ratio: 1500

## Cc1cn([C@H]2C[C@H](N=[N+]=[N-])[C@@H](CO)O2)c(=O)[nH]c1=O [ZIDOVUDINE]
[18]
  Ratio EC50: 0.5
[19]
  Ratio EC50: 0.7
[20]
  Ratio EC50: 1.4
[21]
  Ratio EC50: 0.9

## CCNc1[nH]c(=O)n(O)c(=O)c1C(=O)NCc1cc(F)ccc1Cl
[3]
  IC50: 95 nM
[10]
  Activity: 62%
[12]
  Activity: 73%

## CCNc1[nH]c(=O)n(O)c(=O)c1C(=O)NCc1cc(F)ccc1F
[3]
  IC50: 68 nM
[10]
  Activity: 92%
[12]
  Activity: 87%

## O=C(NCc1ccc(F)cc1)c1c2n(c(=O)n(O)c1=O)CCCN2
[3]
  IC50: 430 nM
[10]
  Activity: 0%
[12]
  Activity: 5.5%

## CCNc1[nH]c(=O)n(O)c(=O)c1C(=O)Oc1ccccc1
[3]
  IC50: > 100000 nM
[10]
  Activity: 50%
[12]
  Activity: 100%

## CCNc1[nH]c(=O)n(O)c(=O)c1C(=O)NCc1cccc(F)c1
[3]
  IC50: 68 nM
[10]
  Activity: 100%
[12]
  Activity: 90%

## O=C(NCc1ccccc1)c1c(Nc2ccccc2)[nH]c(=O)n(O)c1=O
[3]
  IC50: > 100000 nM
[10]
  Activity: 0%
[12]
  Activity: 21%

## CCNc1[nH]c(=O)n(O)c(=O)c1C(=O)NCc1ccc(F)cc1
[1]
  PPB: 99.4%
[3]
  IC50: 49 nM
[4]
  EC50: 33 nM
[5]
  CLH: < 0.1 µL/min/mg
[6]
  EC50: 90 nM
[7]
  CLH: 1240 µL/min/mg
[8]
  t1/2: > 24 h
[9]
  CC50: 19000 nM
[10]
  Activity: 100%
[11]
  solubility: 150 µM (≈ 48.3 µg/mL)
[12]
  Activity: 99%
[13]
  half-life: > 24 h
[14]
  PPB: 86.5%
[15]
  t1/2: > 24 h
[16]
  IC50: 11 nM
[17]
  selectivity ratio: 580

## CCCNc1[nH]c(=O)n(O)c(=O)c1C(=O)NCc1ccccc1
[3]
  IC50: 66 nM
[10]
  Activity: 100%
[12]
  Activity: 97%

## O=C(NCc1ccccc1)c1c(NC2CC2)[nH]c(=O)n(O)c1=O
[3]
  IC50: 210 nM
[10]
  Activity: 98%
[12]
  Activity: 91%

## CCNc1c(C(=O)NCc2ccc(F)cc2)c(=O)n(O)c(=O)n1C
[3]
  IC50: > 100000 nM
[10]
  Activity: 6.5%
[12]
  Activity: 10%

## CCNc1[nH]c(=O)n(O)c(=O)c1C(=O)NCc1ccc(Cl)c(F)c1
[3]
  IC50: 120 nM
[4]
  EC50: 190 nM
[6]
  EC50: 800 nM
[9]
  CC50: 19000 nM
[10]
  Activity: 100%
[12]
  Activity: 100%
[16]
  IC50: 22 nM

## CC(C)(C)Nc1[nH]c(=O)n(O)c(=O)c1C(=O)NCc1ccccc1
[3]
  IC50: 81 nM
[10]
  Activity: 0%
[12]
  Activity: 17%

## CCNc1[nH]c(=O)n(O)c(=O)c1C(=O)NCc1ccc(F)c(F)c1
[3]
  IC50: 77 nM
[4]
  EC50: 49 nM
[6]
  EC50: 300 nM
[9]
  CC50: 21000 nM
[10]
  Activity: 100%
[12]
  Activity: 100%
[16]
  IC50: 26 nM
[17]
  selectivity ratio: 430

## CCNc1[nH]c(=O)n(O)c(=O)c1C(=O)NCc1cc(F)cc(F)c1
[3]
  IC50: 230 nM
[10]
  Activity: 100%
[12]
  Activity: 100%

## CNc1[nH]c(=O)n(O)c(=O)c1C(=O)NCc1ccccc1
[1]
  PPB: 99.2%
[2]
  CLH: 51 µL/min
[3]
  IC50: 80 nM
[4]
  EC50: 830 nM
[5]
  CLH: 0.8 µL/min/mg
[6]
  EC50: 3700 nM
[7]
  CLH: 500 µL/min/mg
[8]
  t1/2: > 24 h
[9]
  CC50: 58000 nM
[10]
  Activity: 100%
[11]
  solubility: 138 µM (≈ 40.1 µg/mL)
[12]
  Activity: 98%
[13]
  half-life: > 24 h
[14]
  PPB: 70.9%
[15]
  t1/2: > 24 h
[16]
  IC50: 61 nM
[17]
  selectivity ratio: 70

## CCNc1[nH]c(=O)n(O)c(=O)c1C(=O)NCc1cccc(Cl)c1F
[1]
  PPB: 98.4%
[18]
  Ratio EC50: 13
[3]
  IC50: 21 nM
[4]
  EC50: 15 nM
[5]
  CLH: < 0.1 µL/min/mg
[19]
  Ratio EC50: 2.4
[6]
  EC50: 300 nM
[20]
  Ratio EC50: 0.4
[7]
  CLH: 1065 µL/min/mg
[8]
  t1/2: > 24 h
[9]
  CC50: 18000 nM
[10]
  Activity: 100%
[11]
  solubility: 11 µM (≈ 3.92 µg/mL)
[12]
  Activity: 100%
[13]
  half-life: > 24 h
[14]
  PPB: 94%
[15]
  t1/2: > 24 h
[16]
  IC50: 29 nM
[21]
  Ratio EC50: 6.3
[17]
  selectivity ratio: 1200

## Nc1[nH]c(=O)n(O)c(=O)c1C(=O)NCc1ccccc1
[3]
  IC50: 900 nM
[10]
  Activity: 99%
[12]
  Activity: 100%

## CCNc1[nH]c(=O)n(O)c(=O)c1C(N)=O
[3]
  IC50: > 100000 nM

## CCNc1[nH]c(=O)n(O)c(=O)c1C(=O)NCc1ccc(C)c(F)c1
[1]
  PPB: 98.9%
[2]
  CLH: 357 µL/min
[3]
  IC50: 51 nM
[4]
  EC50: 150 nM
[5]
  CLH: < 0.1 µL/min/mg
[6]
  EC50: 1300 nM
[7]
  CLH: 1342 µL/min/mg
[8]
  t1/2: > 24 h
[9]
  CC50: 20000 nM
[10]
  Activity: 100%
[11]
  solubility: 81 µM (≈ 27.2 µg/mL)
[12]
  Activity: 100%
[13]
  half-life: > 24 h
[14]
  PPB: 95.9%
[15]
  t1/2: > 24 h
[16]
  IC50: 20 nM
[17]
  selectivity ratio: 130

## CNc1[nH]c(=O)n(O)c(=O)c1C(=O)NCc1cccc(Cl)c1F
[3]
  IC50: 110 nM
[10]
  Activity: 100%
[12]
  Activity: 100%

## O=C(NCc1ccccc1)c1c(Nc2ccc(-c3ccccc3)cc2)[nH]c(=O)n(O)c1=O
[3]
  IC50: > 100000 nM
[10]
  Activity: 0%
[12]
  Activity: 13%

## CCNc1[nH]c(=O)n(O)c(=O)c1C(=O)NCCCl
[3]
  IC50: > 100000 nM
[10]
  Activity: 5.1%
[12]
  Activity: 100%

## CNc1[nH]c(=O)n(O)c(=O)c1C(=O)NCc1cccc(F)c1
[3]
  IC50: 250 nM
[10]
  Activity: 100%
[12]
  Activity: 95%
